Assay results reported in paper PMC7654701 (Chemical communications (Cambridge, England), 2020).
Values belong to the compound of their own block, whether it stands above or below them.

Experiments:
class I HDACs = conditions: cited from earlier work
HDACs = assay: HDAC-Glo I/II Assays; format: biochemical; conditions: Table S1
HDAC3 = HDAC3 (Homo sapiens, UniProt O15379); assay: Western blot analysis of HDAC3 degradation in breast cancer cells; format: cell-based
How it was run: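 MDA-MB-468 cells were treated with test compound for 14 h, and HDAC3 was assessed by western blot with band intensity normalized to α-tubulin. For the mechanism arm, cells were pretreated for 1 h with 1 μM MG132 or 10 μM VHL032 before 125 nM compound. A time course used 125 nM. For washout, cells got 125 nM for 14 h, then drug-free medium for additional time.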

HDAC1 = HDAC1 (Homo sapiens, UniProt Q13547); assay: Western blot analysis of HDAC1 protein level in breast cancer cells; format: cell-based; conditions: MDA-MB-468 cells, 14 h treatment
How it was run: (§1)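 MDA-MB-468 cells were treated with test compound for 14 h, then the HDAC isoform protein level was assessed by western blot.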

HDAC2 = HDAC2 (Homo sapiens, UniProt Q92769); assay: Western blot analysis of HDAC2 protein level in breast cancer cells; format: cell-based; conditions: MDA-MB-468 cells, 14 h treatment
How it was run: as §1

HDAC6 = target: T1, HDAC6 (Homo sapiens, UniProt Q9UBN7); assay: Western blot analysis of HDAC6 protein level in MDA-MB-468 cells; format: cell-based; conditions: 14 h treatment
T1 sequence (Q9UBN7 1-1215): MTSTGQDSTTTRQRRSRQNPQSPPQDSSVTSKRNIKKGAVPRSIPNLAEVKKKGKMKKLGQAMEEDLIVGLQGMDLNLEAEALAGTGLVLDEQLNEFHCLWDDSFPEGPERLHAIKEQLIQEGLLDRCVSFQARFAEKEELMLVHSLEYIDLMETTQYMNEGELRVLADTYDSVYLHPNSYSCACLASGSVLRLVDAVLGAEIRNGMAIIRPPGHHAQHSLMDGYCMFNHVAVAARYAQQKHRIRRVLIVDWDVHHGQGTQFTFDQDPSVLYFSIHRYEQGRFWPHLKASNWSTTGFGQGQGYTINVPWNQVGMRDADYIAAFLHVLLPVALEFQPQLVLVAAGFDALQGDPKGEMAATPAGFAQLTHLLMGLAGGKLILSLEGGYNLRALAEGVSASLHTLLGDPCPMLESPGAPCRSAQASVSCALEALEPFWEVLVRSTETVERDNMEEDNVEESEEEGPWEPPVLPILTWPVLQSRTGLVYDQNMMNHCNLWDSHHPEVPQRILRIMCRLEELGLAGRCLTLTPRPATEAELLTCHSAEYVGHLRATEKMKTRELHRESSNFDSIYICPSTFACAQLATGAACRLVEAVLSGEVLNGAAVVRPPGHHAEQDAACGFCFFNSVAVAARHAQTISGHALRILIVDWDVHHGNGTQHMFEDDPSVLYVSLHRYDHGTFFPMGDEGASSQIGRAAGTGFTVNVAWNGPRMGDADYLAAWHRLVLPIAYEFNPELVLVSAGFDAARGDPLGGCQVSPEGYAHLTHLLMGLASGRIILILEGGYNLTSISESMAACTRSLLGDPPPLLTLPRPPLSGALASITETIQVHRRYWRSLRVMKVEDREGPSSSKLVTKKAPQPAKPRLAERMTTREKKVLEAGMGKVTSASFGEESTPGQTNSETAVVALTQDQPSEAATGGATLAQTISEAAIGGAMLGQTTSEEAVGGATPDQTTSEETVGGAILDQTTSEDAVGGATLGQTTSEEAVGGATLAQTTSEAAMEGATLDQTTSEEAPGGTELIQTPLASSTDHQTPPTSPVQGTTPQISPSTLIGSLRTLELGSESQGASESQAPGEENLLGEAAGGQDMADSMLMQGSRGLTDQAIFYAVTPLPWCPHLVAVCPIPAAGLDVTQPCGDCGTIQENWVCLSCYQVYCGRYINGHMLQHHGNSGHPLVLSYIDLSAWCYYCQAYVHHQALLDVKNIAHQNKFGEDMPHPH
How it was run: as §1

[1] = test system: histone acetylation at H3K27 and H4K5; assay: Western blot analysis of histone acetylation; format: cell-based
T47D = assay: Colony formation assay; format: cell-based; conditions: T47D breast cancer cells
How it was run: (§2)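 Cells were grown with test compound, and the medium with freshly added compound was replaced every five days until colonies reached suitable size. Colonies were then stained. Four biological replicates.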

HCC1143 = assay: Colony formation assay; format: cell-based; conditions: HCC1143 breast cancer cells
How it was run: as §2

BT549 = assay: Colony formation assay; format: cell-based; conditions: BT549 breast cancer cells
How it was run: as §2

MDA-MB-468 cells = assay: Colony formation assay; format: cell-based; conditions: difference was moderate
How it was run: as §2

Cytotoxicity = format: cell-based; conditions: Fig. S3

HDAC3, sequence (O15379 whole entry): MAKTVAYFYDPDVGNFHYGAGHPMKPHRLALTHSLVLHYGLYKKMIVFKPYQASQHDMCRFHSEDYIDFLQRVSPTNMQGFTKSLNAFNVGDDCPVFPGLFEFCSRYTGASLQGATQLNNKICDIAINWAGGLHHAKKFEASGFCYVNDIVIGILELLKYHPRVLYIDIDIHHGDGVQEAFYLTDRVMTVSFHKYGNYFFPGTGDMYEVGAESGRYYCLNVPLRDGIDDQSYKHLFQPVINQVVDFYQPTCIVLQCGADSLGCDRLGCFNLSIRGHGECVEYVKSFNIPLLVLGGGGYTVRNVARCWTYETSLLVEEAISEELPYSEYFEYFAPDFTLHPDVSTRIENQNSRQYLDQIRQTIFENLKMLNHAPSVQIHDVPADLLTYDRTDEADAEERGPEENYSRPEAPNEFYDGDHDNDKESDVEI
HDAC3, sequence (Q9Y618 whole entry partner): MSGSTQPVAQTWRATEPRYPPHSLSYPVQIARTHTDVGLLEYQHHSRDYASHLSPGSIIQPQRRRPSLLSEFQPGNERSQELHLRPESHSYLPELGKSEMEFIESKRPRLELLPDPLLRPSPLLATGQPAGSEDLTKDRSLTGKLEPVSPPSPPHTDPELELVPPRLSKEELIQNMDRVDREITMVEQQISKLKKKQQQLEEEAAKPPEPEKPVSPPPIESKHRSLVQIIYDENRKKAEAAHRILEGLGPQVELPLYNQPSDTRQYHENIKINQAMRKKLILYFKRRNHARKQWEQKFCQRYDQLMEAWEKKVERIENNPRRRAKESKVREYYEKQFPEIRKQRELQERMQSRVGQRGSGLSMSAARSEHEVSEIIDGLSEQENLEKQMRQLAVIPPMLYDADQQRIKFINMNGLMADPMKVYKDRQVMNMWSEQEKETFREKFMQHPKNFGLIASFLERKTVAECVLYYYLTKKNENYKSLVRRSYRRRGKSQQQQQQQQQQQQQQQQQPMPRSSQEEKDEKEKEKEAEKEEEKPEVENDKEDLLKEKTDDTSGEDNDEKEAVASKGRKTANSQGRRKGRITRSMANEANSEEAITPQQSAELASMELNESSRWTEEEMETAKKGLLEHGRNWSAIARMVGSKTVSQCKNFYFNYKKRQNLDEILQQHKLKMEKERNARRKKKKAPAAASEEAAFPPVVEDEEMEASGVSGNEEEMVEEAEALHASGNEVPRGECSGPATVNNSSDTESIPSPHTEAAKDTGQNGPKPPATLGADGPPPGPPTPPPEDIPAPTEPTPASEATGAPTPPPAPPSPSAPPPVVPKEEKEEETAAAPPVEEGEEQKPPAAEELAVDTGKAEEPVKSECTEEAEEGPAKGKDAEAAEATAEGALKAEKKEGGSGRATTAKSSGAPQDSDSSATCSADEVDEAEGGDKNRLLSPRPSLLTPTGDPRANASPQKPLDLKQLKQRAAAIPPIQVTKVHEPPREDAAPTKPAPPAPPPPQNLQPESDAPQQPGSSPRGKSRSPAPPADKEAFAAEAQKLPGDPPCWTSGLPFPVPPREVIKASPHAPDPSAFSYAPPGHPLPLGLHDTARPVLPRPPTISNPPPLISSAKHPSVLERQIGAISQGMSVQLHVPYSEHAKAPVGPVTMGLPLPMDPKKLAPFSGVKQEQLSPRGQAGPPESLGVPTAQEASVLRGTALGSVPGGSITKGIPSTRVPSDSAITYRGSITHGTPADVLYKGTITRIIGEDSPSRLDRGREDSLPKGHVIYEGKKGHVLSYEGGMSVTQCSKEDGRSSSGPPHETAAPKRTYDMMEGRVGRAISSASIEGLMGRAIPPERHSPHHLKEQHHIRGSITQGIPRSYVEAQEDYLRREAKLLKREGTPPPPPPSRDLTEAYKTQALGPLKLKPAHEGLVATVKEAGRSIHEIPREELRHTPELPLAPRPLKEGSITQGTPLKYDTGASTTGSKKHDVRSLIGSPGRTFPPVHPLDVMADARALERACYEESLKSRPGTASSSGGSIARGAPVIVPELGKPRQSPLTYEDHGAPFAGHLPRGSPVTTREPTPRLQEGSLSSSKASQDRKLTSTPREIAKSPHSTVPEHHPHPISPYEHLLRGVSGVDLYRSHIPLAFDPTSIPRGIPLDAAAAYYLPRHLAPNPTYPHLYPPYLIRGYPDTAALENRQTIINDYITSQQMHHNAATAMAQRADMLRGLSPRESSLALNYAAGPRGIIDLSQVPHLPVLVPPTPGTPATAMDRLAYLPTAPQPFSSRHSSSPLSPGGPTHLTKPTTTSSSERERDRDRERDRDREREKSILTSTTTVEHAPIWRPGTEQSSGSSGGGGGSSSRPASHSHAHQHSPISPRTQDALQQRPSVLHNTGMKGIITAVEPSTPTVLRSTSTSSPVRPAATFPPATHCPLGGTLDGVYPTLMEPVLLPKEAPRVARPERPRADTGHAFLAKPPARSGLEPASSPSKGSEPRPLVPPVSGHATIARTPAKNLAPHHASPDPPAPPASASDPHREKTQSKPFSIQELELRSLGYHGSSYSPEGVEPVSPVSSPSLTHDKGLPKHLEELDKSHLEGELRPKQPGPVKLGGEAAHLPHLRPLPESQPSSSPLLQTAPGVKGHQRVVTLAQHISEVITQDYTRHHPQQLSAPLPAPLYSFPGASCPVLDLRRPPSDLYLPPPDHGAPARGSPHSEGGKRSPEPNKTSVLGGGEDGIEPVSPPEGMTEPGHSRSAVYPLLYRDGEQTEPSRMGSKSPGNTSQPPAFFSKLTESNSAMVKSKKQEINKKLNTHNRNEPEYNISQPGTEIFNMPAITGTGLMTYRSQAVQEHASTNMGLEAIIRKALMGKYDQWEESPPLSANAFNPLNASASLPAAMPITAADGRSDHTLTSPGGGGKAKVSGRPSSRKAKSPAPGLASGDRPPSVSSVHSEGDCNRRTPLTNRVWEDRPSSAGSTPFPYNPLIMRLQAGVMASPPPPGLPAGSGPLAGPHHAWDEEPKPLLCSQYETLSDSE
HDAC2, sequence (Q92769 whole entry): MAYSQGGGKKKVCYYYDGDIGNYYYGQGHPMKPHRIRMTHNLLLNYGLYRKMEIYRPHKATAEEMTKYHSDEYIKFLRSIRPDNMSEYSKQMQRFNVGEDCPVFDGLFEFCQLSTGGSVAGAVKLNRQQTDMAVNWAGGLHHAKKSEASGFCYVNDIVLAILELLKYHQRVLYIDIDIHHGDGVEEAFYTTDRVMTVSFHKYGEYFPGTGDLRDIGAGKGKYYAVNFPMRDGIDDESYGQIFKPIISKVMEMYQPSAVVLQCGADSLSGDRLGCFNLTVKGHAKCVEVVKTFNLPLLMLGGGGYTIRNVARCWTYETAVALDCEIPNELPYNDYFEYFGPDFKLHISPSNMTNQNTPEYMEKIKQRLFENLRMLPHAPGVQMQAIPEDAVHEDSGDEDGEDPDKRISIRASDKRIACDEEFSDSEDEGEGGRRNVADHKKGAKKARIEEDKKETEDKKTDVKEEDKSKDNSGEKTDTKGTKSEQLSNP
HDAC1, sequence (Q13547 whole entry, canonical isoform): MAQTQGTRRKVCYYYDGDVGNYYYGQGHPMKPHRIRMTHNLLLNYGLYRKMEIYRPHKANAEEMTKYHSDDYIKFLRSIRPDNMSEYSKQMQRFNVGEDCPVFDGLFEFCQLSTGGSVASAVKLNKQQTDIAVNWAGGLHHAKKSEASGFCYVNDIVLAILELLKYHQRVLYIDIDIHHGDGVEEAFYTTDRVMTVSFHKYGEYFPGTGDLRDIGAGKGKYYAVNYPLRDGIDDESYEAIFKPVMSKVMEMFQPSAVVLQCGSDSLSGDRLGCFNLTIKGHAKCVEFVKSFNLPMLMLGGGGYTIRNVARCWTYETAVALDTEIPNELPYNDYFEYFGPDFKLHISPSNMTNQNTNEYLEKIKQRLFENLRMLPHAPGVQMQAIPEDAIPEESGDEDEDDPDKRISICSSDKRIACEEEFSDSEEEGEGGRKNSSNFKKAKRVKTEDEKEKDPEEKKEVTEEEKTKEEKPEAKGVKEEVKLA

Compound: CCCCNNC(=O)c1ccc(-c2ccccc2)cc1 [SR-3558]
HDAC isozyme binding preference (class I HDACs; benzoylhydrazide ZBG): preferentially binds to HDAC3
inhibition of class I HDACs (class I HDACs): potent and selective inhibitor

binding of HDAC3 compared with other HDACs (HDACs): more strongly
time for HDAC3 to rebound to the steady level after washout (HDAC3; MDA-MB-468, 125 nM for 14 h then drug-free medium): more than 12 h
HDAC3 degraded (HDAC3; MDA-MB-468, 125 nM, 8 h treatment): 70%
start of HDAC3 degradation (HDAC3; MDA-MB-468, 125 nM, time course): ≤ 2 h
HDAC3 degradation after pre-incubation with proteasome inhibitor MG132 (HDAC3; MDA-MB-468, XZ9002 125 nM, MG132 1 μM for 1 h): blocked
HDAC3 degradation after pre-incubation with VHL ligand VH032 (HDAC3; MDA-MB-468, XZ9002 125 nM, VH032 10 μM for 1 h): blocked
change in protein level of HDAC1 (HDAC1): no significant changes
change in protein level of HDAC2 (HDAC2): no significant changes
change in protein level of HDAC6 (HDAC6): no significant changes
Compound: CCCNNC(=O)c1ccc(-c2ccc(NC(=O)CCCCCCC(=O)N[C@H](C(=O)N3C[C@H](O)C[C@H]3C(=O)N[C@@H](C)c3ccc(-c4scnc4C)cc3)C(C)(C)C)cc2)cc1 [XZ9002]
histone acetylation ([1]; Fig. 2A and Fig. S2, moderate effects compared to 15 and CRBN-based PROTACs): dose-dependently increased
potency to induce histone hyperacetylation compared to 15 ([1]; Fig. S2): less potent
suppression of clonogenic growth compared to XZ9002-NC (T47D): markedly more potent
suppression of clonogenic growth compared to XZ9002-NC (HCC1143): markedly more potent
suppression of clonogenic growth compared to XZ9002-NC (BT549): markedly more potent
inhibition of clonogenic growth compared to XZ9002-NC (MDA-MB-468 cells): more effective
potency to induce cytotoxicity compared to 15 (Cytotoxicity): less potent

HDAC3 degradation (HDAC3; MDA-MB-468 cells, Fig. 2B): did not induce HDAC3 degradation
Compound: CCCNNC(=O)c1ccc(-c2ccc(NC(=O)CCCCCCC(=O)N[C@H](C(=O)N3C[C@@H](O)C[C@@H]3C(=O)N[C@@H](C)c3ccc(-c4scnc4C)cc3)C(C)(C)C)cc2)cc1 [XZ9002-NC]
